Experimental data published in ChEMBL document CHEMBL5303300, “EUbOPEN Chemogenomics Library - Multiplex” (2023).
“And” between values parts separate entries of the source, which are not always exact repeats. Equal values may be shown once.

How the values were obtained:
HEK-293T = experiment: Multiplex assay against HEK293T; type: toxicity, cell-based; details: human, number of replicates 2
Procedure, shortened: (§1)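 Tubulin, mitochondrial-mass and membrane-permeability phenotypes are per cents of healthy-nucleus cells. Cells were gated by CellPathfinder machine learning into Hoechst high-intensity objects or normal cells, normal cells into healthy, pyknosed or fragmented nuclei, and pyknosed cells into mitotic or apoptotic. Before that, live cells stained at seeding with Hoechst33342, BioTracker Green Microtubule Cytoskeleton Dye, MitoTracker Red and Annexin V Alexa Fluor 680 were imaged on a CQ1 microscope at 37°C and 5% CO2 after compound addition.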

U2OS = experiment: Multiplex assay against U2OS; type: toxicity, cell-based; details: human, number of replicates 2; procedure, shortened: as §1
[1] = 24 h, 1 µM, compound concentration 1 uM
[2] = 24 h, 10 µM, compound concentration 10 uM
[3] = 48 h, 1 µM, compound concentration 1 uM
[4] = 48 h, 10 µM, compound concentration 10 uM
[5] = 12 h, 1 µM, compound concentration 1 uM
[6] = 12 h, 10 µM, compound concentration 10 uM

O=S(=O)(c1ccccc1)N(CC(F)(F)F)c1ccc(C(O)(C(F)(F)F)C(F)(F)F)cc1 [T091317]
Population Hoechst High Intensity Objects (%) (HEK-293T; [1]): 8% and 7% | Population Membrane Permeable-Phenotype (%) (HEK-293T; [1]): 4% | Population Mitochondria Different-Phenotype (%) (HEK-293T; [1]): 5% and 8% | Population Mitotic Cells (%) (HEK-293T; [1]): 60% and 43% | Population Normal (%) (HEK-293T; [1]): 91% and 92% | Population Pyknosed Nuclei (%) (HEK-293T; [1]): 8% and 10% | Population Tubulin-Different-Phenotype (%) (HEK-293T; [1]): 36% and 38% | Total Cell Count (HEK-293T; [1]): 1214 and 697 | Population Apoptotic (%) (HEK-293T; [2]): 44% and 68% | Population Fragmented Nuclei (%) (HEK-293T; [2]): 2% and 7% | Population Healthy Nuclei (%) (HEK-293T; [2]): 84% and 79% | Population Hoechst High Intensity Objects (%) (HEK-293T; [2]): 9% and 18% | Population Membrane Permeable-Phenotype (%) (HEK-293T; [2]): 4% and 3% | Population Mitochondria Different-Phenotype (%) (HEK-293T; [2]): 53% and 59% | Population Mitotic Cells (%) (HEK-293T; [2]): 55% and 31% | Population Normal (%) (HEK-293T; [2]): 90% and 81% | Population Pyknosed Nuclei (%) (HEK-293T; [2]): 12% and 13% | Population Tubulin-Different-Phenotype (%) (HEK-293T; [2]): 87% and 86% | Total Cell Count (HEK-293T; [2]): 385 and 376 | Population Fragmented Nuclei (%) (HEK-293T; [3]): 15% and 8% | Population Healthy Nuclei (%) (HEK-293T; [3]): 80% and 87% | Population Hoechst High Intensity Objects (%) (HEK-293T; [3]): 10% and 9% | Population Membrane Permeable-Phenotype (%) (HEK-293T; [3]): 6% and 3% | Population Mitochondria Different-Phenotype (%) (HEK-293T; [3]): 0% and 2% | Population Mitotic Cells (%) (HEK-293T; [3]): 90% and 68% | Population Normal (%) (HEK-293T; [3]): 89% and 90% | Population Pyknosed Nuclei (%) (HEK-293T; [3]): 3% | Population Tubulin-Different-Phenotype (%) (HEK-293T; [3]): 19% and 22% | Total Cell Count (HEK-293T; [3]): 2956 and 1428 | Population Apoptotic (%) (HEK-293T; [4]): 67% and 74% | Population Fragmented Nuclei (%) (HEK-293T; [4]): 7% and 14% | Population Healthy Nuclei (%) (HEK-293T; [4]): 78% and 66% | Population Hoechst High Intensity Objects (%) (HEK-293T; [4]): 14% and 24% | Population Membrane Permeable-Phenotype (%) (HEK-293T; [4]): 4% | Population Mitochondria Different-Phenotype (%) (HEK-293T; [4]): 66% and 58% | Population Mitotic Cells (%) (HEK-293T; [4]): 32% and 25% | Population Normal (%) (HEK-293T; [4]): 85% and 75% | Population Pyknosed Nuclei (%) (HEK-293T; [4]): 14% and 19% | Population Tubulin-Different-Phenotype (%) (HEK-293T; [4]): 94% and 82% | Total Cell Count (HEK-293T; [4]): 296 and 264 | Population Apoptotic (%) (U2OS; [5]): 75% and 39% | Population Healthy Nuclei (%) (U2OS; [5]): 62% and 82% | Population Hoechst High Intensity Objects (%) (U2OS; [5]): 2% and 0% | Population Mitochondria Different-Phenotype (%) (U2OS; [5]): 0% and 1% | Population Mitotic Cells (%) (U2OS; [5]): 25% and 60% | Population Normal (%) (U2OS; [5]): 97% and 100% | Population Pyknosed Nuclei (%) (U2OS; [5]): 10% and 12% | Population Tubulin-Different-Phenotype (%) (U2OS; [5]): 52% and 81% | Population Apoptotic (%) (U2OS; [6]): 66% and 45% | Population Healthy Nuclei (%) (U2OS; [6]): 56% and 80% | Population Hoechst High Intensity Objects (%) (U2OS; [6]): 0% | Population Membrane Permeable-Phenotype (%) (U2OS; [6]): 4% and 5% | Population Mitochondria Different-Phenotype (%) (U2OS; [6]): 0% and 2% | Population Mitotic Cells (%) (U2OS; [6]): 33% and 54% | Population Normal (%) (U2OS; [6]): 100% | Population Pyknosed Nuclei (%) (U2OS; [6]): 7% and 13% | Population Tubulin-Different-Phenotype (%) (U2OS; [6]): 40% and 41% | Population Apoptotic (%) (U2OS; [1]): 100% and 56% | Population Healthy Nuclei (%) (U2OS; [1]): 58% and 88% | Population Hoechst High Intensity Objects (%) (U2OS; [1]): 3% and 0% | Population Mitochondria Different-Phenotype (%) (U2OS; [1]): 8% and 0% | Population Normal (%) (U2OS; [1]): 96% and 100% | Population Pyknosed Nuclei (%) (U2OS; [1]): 4% and 7% | Population Tubulin-Different-Phenotype (%) (U2OS; [1]): 59% and 82% | Population Apoptotic (%) (U2OS; [2]): 57% and 52% | Population Healthy Nuclei (%) (U2OS; [2]): 65% and 78% | Population Hoechst High Intensity Objects (%) (U2OS; [2]): 0% | Population Membrane Permeable-Phenotype (%) (U2OS; [2]): 3% and 4% | Population Mitochondria Different-Phenotype (%) (U2OS; [2]): 0% and 5% | Population Mitotic Cells (%) (U2OS; [2]): 42% and 47% | Population Normal (%) (U2OS; [2]): 100% | Population Pyknosed Nuclei (%) (U2OS; [2]): 14% and 16% | Population Tubulin-Different-Phenotype (%) (U2OS; [2]): 40% and 47% | Population Apoptotic (%) (U2OS; [3]): 33% and 36% | Population Healthy Nuclei (%) (U2OS; [3]): 65% and 90% | Population Hoechst High Intensity Objects (%) (U2OS; [3]): 3% and 0% | Population Membrane Permeable-Phenotype (%) (U2OS; [3]): 10% and 1% | Population Mitochondria Different-Phenotype (%) (U2OS; [3]): 10% and 0% | Population Mitotic Cells (%) (U2OS; [3]): 66% and 63% | Population Normal (%) (U2OS; [3]): 96% and 100% | Population Pyknosed Nuclei (%) (U2OS; [3]): 9% and 6% | Population Tubulin-Different-Phenotype (%) (U2OS; [3]): 72% and 84% | Population Apoptotic (%) (U2OS; [4]): 79% and 66% | Population Fragmented Nuclei (%) (U2OS; [4]): 5% and 15% | Population Healthy Nuclei (%) (U2OS; [4]): 81% and 70% | Population Hoechst High Intensity Objects (%) (U2OS; [4]): 0% | Population Membrane Permeable-Phenotype (%) (U2OS; [4]): 4% and 2% | Population Mitochondria Different-Phenotype (%) (U2OS; [4]): 3% and 2% | Population Mitotic Cells (%) (U2OS; [4]): 20% and 33% | Population Normal (%) (U2OS; [4]): 100% | Population Pyknosed Nuclei (%) (U2OS; [4]): 13% | Population Tubulin-Different-Phenotype (%) (U2OS; [4]): 58% and 34%
